Reference: ChEMBL document CHEMBL4680306, “The 3-D conformational shape of N-naphthyl-cyclopenta[d]pyrimidines affects their potency as microtubule targeting agents and their antitumor activity” (Bioorg Med Chem, 2021)

Legend:
[1] = test system: SNB-19; test: Cytotoxicity against human SNB-19 cells assessed as inhibition of cell growth measured after 48 hrs by SRB assay; format: functional
[2] = test system: OVCAR-5; test: Cytotoxicity against human OVCAR-5 cells assessed as inhibition of cell growth measured after 48 hrs by SRB assay; format: functional
[3] = test system: A498; test: Cytotoxicity against human A498 cells assessed as inhibition of cell growth measured after 48 hrs by SRB assay; format: functional
[4] = test system: COLO 205; test: Cytotoxicity against human COLO 205 cells assessed as inhibition of cell growth measured after 48 hrs by SRB assay; format: functional
[5] = test system: Hs-578T; test: Cytotoxicity against human Hs-578T cells assessed as inhibition of cell growth measured after 48 hrs by SRB assay; format: functional
[6] = Relative resistance, ratio of IC50 for inhibition of beta3 Tubulin (unknown origin) expressed in human HeLa cell line assessed as inhibition of cell proliferation to IC50 antiproliferative activity against human HeLa cells
[7] = test system: ACHN; test: Cytotoxicity against human ACHN cells assessed as inhibition of cell growth measured after 48 hrs by SRB assay; format: functional
[8] = Induction of microtubule depolymerisation in rat A-10 cell line measured after 18 hrs by indirect immunofluorescence method; conditions: a10
In short: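 Rat A-10 cells, chosen because they arrest in interphase without significant mitotic accumulation, were exposed to compounds for 18 h. Cellular microtubules were then visualized by indirect immunofluorescence. EC50 values come from at least three independent experiments.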

[9] = test system: MDA-MB-435; test: Cytotoxicity against human MDA-MB-435 cells assessed as inhibition of cell growth measured after 48 hrs by SRB assay; format: functional
[10] = test system: SW-620; test: Cytotoxicity against human SW-620 cells assessed as inhibition of cell growth measured after 48 hrs by SRB assay; format: functional
[11] = test system: Malme-3M; test: Cytotoxicity against human Malme-3M cells assessed as inhibition of cell growth measured after 48 hrs by SRB assay; format: functional
[12] = test system: RPMI-8226; test: Cytotoxicity against human RPMI-8226 cells assessed as inhibition of cell growth measured after 48 hrs by SRB assay; format: functional
[13] = test system: UACC-62; test: Cytotoxicity against human UACC-62 cells assessed as inhibition of cell growth measured after 48 hrs by SRB assay; format: functional
[14] = test system: OVCAR-3; test: Cytotoxicity against human OVCAR-3 cells assessed as inhibition of cell growth measured after 48 hrs by SRB assay; format: functional
[15] = test system: MDA-MB-435; test: Antiproliferative activity against human MDA-MB-435 cell line assessed as inhibition of cell proliferation measured after 48 hrs by SRB assay; format: functional, cell-based; conditions: MDA-MB-435, 48 h
In short: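 MDA-MB-435 melanoma cells were assessed by sulforhodamine B assay. IC50 is the mean ± SD of at least three independent experiments, each run in triplicate.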

[16] = test system: HCT-15; test: Cytotoxicity against human HCT-15 cells assessed as inhibition of cell growth measured after 48 hrs by SRB assay; format: functional
[17] = test system: T47D; test: Cytotoxicity against human T47D cells assessed as inhibition of cell growth measured after 48 hrs by SRB assay; format: functional
[18] = test system: 786-0; test: Cytotoxicity against human 786-0 cells assessed as inhibition of cell growth measured after 48 hrs by SRB assay; format: functional
[19] = test system: UO-31; test: Cytotoxicity against human UO-31 cells assessed as inhibition of cell growth measured after 48 hrs by SRB assay; format: functional
[20] = test system: HeLa; test: Antiproliferative activity against human HeLa cells assessed as decrease in cell growth measured after 48 hrs by SRB method; format: functional, cell-based
[21] = organism: Bos taurus; test: Inhibition of [3H]colchicine binding to bovine tubulin at 1 uM measured after 10 mins by scintillation counting
In short: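 Purified bovine brain tubulin at 1.0 µM was mixed with 5.0 µM [3H]colchicine and inhibitor, plus components that stabilize colchicine binding, in 5% DMSO; tubulin was added last, on ice. Binding ran 10 min at 37 °C and was stopped with ice water. Mixtures were filtered through stacked DEAE-cellulose filters, and bound radiolabel was measured by scintillation counting.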

[22] = test system: IGROV-1; test: Cytotoxicity against human IGROV-1 cells assessed as inhibition of cell growth measured after 48 hrs by SRB assay; format: functional
[23] = Toxicity in NCr athymic nude nu/nu mouse xenografted human U251 cells assessed as body weight change at 50 mg/kg once in a week relative to temozolomide; format: organism-based; conditions: in vivo, 17.5 mg/kg, 168 h, in the assay text read “17.5 mg/kg twice in a week” for “50 mg/kg once in a week”
In short: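 NCr athymic nu/nu nude mice (8 wk; equal numbers of males and females) received 500,000 U251 glioma cells in the lateral flank. Once tumors were visible, mice were dosed with carrier (5% DMSO, 5% Kolliphor-15, 90% normal saline), temozolomide at 50 mg/kg/wk, or test compound at 17.5 mg/kg twice weekly until the end of the study. Body weight was monitored and tumors were caliper-measured twice weekly; n=6–8.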

[24] = test system: NCI-H460; test: Cytotoxicity against human NCI-H460 cells assessed as inhibition of cell growth measured after 48 hrs by SRB assay; format: functional

COc1cccc2cc(N(C)c3nc(C)nc4c3CCC4)ccc12
GI50 [1]: < 10 nM | GI50 [2]: < 10 nM | GI50 [3]: < 10 nM | GI50 [4]: < 10 nM | GI50 [5]: < 10 nM | Ratio IC50 [6]: 0.8 | GI50 [7]: < 10 nM | EC50 [8]: 4.5 nM | GI50 [9]: < 10 nM | GI50 [10]: < 10 nM | GI50 [11]: 11500 nM | GI50 [12]: < 10 nM | GI50 [13]: 1490 nM | GI50 [14]: < 10 nM | IC50 [15]: 2.8 nM | GI50 [16]: < 10 nM | GI50 [17]: < 10 nM | GI50 [18]: < 10 nM | GI50 [19]: 10.7 nM | IC50 [20]: 3.4 nM | inhibition [21]: 86% | GI50 [22]: < 10 nM | Activity [23]: Non-Toxic | GI50 [24]: < 10 nM
